We go through four compounds from ChEMBL document CHEMBL4130454, “Anchimerically Activatable Antiviral ProTides” (ACS Med Chem Lett, 2017).

The nature of data set [1]: Cytotoxicity against African green monkey Vero cells assessed as decrease in cell viability after 72 hrs by neutral red dye uptake assay. The data set is classed as cell-based. To be noted: chlorocebus sabaeus. In short, it runs like this:
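Vero cells were exposed to a range of compound concentrations for 72 h. Viability was read by Neutral Red dye uptake, six replicates.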

A short description of data set [2]: Drug metabolism assessed as half life for ((2R,3R,4R,5R)-5-(2-amino-6-oxo-1,6-dihydro-9H-purin-9-yl)-3,4-dihydroxy-4-methyltetrahydrofuran-2-yl)methyl hydrogen (2-(1H-indol-3-yl)ethyl)phosphoramidate formation in HEPES buffer at pH 7.4 by RP-HPLC analysis. Format: physicochemical. Put shortly: (§1)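 Diester prodrug incubated at 37 °C in 20 mM HEPES buffer, pH 7.4 or pH 2.0. Removal of the 2-(methylthio)ethyl group, giving the monoester phosphoramidate, was followed over time by reversed-phase HPLC. The half-life was derived from the conversion time course.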

The nature of data set [3]: Drug metabolism assessed as half life for ((2R,3R,4R,5R)-5-(2-amino-6-oxo-1,6-dihydro-9H-purin-9-yl)-3,4-dihydroxy-4-methyltetrahydrofuran-2-yl)methyl hydrogen (2-(1H-indol-3-yl)ethyl)phosphoramidate formation in HEPES buffer at pH 2 by RP-HPLC analysis. Format: physicochemical. Put shortly:
as §1

The subject of data set [4] is dengue virus type 2. The data set is described as follows: Antiviral activity against Dengue virus 2 prototype 16681 infected in African green monkey Vero cells assessed as inhibition of viral RNA replication at 100 uM after 72 hrs in presence of 100 uM of HINT1 inhibitor […] by qPCR method. Format: functional, organism-based. Put shortly:
(§2)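 Vero cells infected with DENV-2 (moi = 0.2), then treated with 100 μM compound, alone or together with 100 μM TrpGc (HINT1 inhibitor). After 72 h, supernatant RNA was extracted and viral progeny quantified by DENV-2-specific qPCR. Replication is expressed as percentage of the untreated infected control. Mean of four independent experiments.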

The subject of data set [5] is dengue virus type 2. As to the kind of experiment: Antiviral activity against Dengue virus 2 prototype 16681 infected in African green monkey Vero cells assessed as inhibition of viral RNA replication at 100 uM after 72 hrs by qPCR method. Format: functional, organism-based. Put shortly:
as §2
Background: Quantitative PCR measures a nucleic acid by following its amplification.

The subject of data set [6] is dengue virus type 2. As to the kind of experiment: Antiviral activity against Dengue virus 2 prototype 16681 infected in Vero cells assessed as inhibition of virus induced cytopathic effect by plaque assay. The settings on record: prototype 16681, Vero. Background: Cytopathic effects are the visible damage that an infection or toxin causes in cultured cells.
The subject of data set [7] is dengue virus type 2. The data set is described as follows: Antiviral activity against Dengue virus 2 New Guinea assessed as inhibition of virus induced cytopathic effect by neutral red dye uptake assay. The data set is classed as functional, organism-based.

The structures appear in SMILES notation. Calls of active or inactive are those of the source. The rule behind the calls is not given here.

As to `CSCCOP(=O)(NCCc1c[nH]c2ccccc12)OC[C@H]1O[C@@H](n2cnc3c(=O)[nH]c(N)nc32)[C@](C)(O)[C@@H]1O` (some centres undefined), the CC50 at 72 h in data set [1] was above 200 µM. Further, the t1/2 in data set [2] worked out at 4.5 h; in data set [3], 3.78 h. In addition, in the data set on dengue virus type 2 [4], the inhibition entry was “inactive”. Moreover, the inhibition entry with dengue virus type 2 [5] was “Active”. Also, the half-inhibitory concentration (IC50) with dengue virus type 2 [6] is 1.59 µM.

Turning to `C[C@@]1(O)[C@H](O)[C@@H](CO)O[C@H]1n1cnc2c(N)ncnc21`, the EC50 in the data set on dengue virus type 2 [7] was found to be 4 µM.

Consider `C[C@@]1(O)[C@H](O)[C@@H](CO)O[C@H]1n1cnc2c(=O)[nH]c(N)nc21` [2'-B-METHYL-GUANOSINE], for which the CC50 at 72 h in data set [1] is above 200 µM. The EC50 with dengue virus type 2 [7] came to 13.6 µM. Further, the IC50 in the data set with dengue virus type 2 [6] worked out at 8.14 µM.

Consider `C[C@@]1(O)[C@H](O)[C@@H](COP(=O)(O)NCCc2c[nH]c3ccccc23)O[C@H]1n1cnc2c(=O)[nH]c(N)nc21`, for which the CC50 at 72 h in data set [1] is above 200 µM. Further, the inhibition entry in the data set with dengue virus type 2 [4] is “inactive”. Besides, in the data set with dengue virus type 2 [5], the inhibition result is “Active”. Further, the concentration for half-maximal inhibition (IC50) in the data set with dengue virus type 2 [6] came out at 6.84 µM.

One may read the CC50 as the concentration giving 50% cytotoxicity. The term IC50 denotes the midpoint of a concentration-inhibition curve. Broadly, the EC50 is the concentration that produces a half-maximal response.
